# Key:
# [1] = target: Sulfonylurea receptors; K-ATP channels (Homo sapiens) (UniProt Q14654+O60706+Q09428+Q15842); assay: Percent inhibition of glibenclamide binding to K+ channel; format: protein-complex assay; design: concentration or dose not given beside the values
# How it was run: (§1)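 Preliminary screen of receptors isolated from rat or pig tissues, run with minor changes to standard procedures. Each compound was tested at a single fixed concentration for each receptor. The read-out was the percent decrease in binding of the named radioligand.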
# [2] = target: GABA-A receptor; anion channel (Homo sapiens) (UniProt P14867+P47870+P18507+P28472+P48169+Q99928+Q9UN88+P34903+O00591+O14764+Q8N1C3+P18505+P78334+P47869+P31644+Q16445); assay: Displacement of muscimol from GABA-A receptor; format: protein-complex assay; how it was run: as §1
# [3] = target: Serotonin 2 (5-HT2) receptor (Rattus norvegicus, UniProt P30994+P08909+P14842); assay: Binding affinity against 5-hydroxytryptamine 2 receptor in rat striatum using [3H]-RP62203; format: tissue-based
# [4] = target: T1, Muscarinic acetylcholine receptor M1 (Homo sapiens) (UniProt P11229); assay: Percent decrease of Muscarinic acetylcholine receptor M1 binding using pirenzepine; design: scale not given: the % may be the effect or the level left; how it was run: as §1
# T1 sequence (whole entry): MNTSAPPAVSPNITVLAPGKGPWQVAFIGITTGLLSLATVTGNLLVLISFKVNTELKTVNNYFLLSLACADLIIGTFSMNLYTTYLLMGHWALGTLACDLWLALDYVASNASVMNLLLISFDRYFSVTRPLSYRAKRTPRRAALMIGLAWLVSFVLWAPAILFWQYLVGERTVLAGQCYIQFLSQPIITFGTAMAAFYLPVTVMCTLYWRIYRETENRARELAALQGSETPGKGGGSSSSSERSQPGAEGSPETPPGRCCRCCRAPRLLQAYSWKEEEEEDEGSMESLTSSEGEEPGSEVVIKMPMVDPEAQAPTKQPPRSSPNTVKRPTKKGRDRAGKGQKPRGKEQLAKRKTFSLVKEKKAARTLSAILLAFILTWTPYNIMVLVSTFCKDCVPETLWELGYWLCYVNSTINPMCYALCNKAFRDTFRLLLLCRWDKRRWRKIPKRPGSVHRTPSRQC
# D(1A) dopamine receptor = D(1A) dopamine receptor (Rattus norvegicus, UniProt P18901); assay: Binding affinity against Dopamine receptor D1 of rat striatal receptor using [3H]SCH-23390
# How it was run: (§2)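 Rat striatal receptor preparations were used, with [3H]SCH23390 for D1, [3H]spiperone for D2 and [3H]RP62203 for 5-HT2. Ki ([…]) was derived from competitive displacement of the radioligand, with n = 3–7.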
# [5] = target: Serotonin 2 (5-HT2) receptor (Homo sapiens) (UniProt P41595+P28223+P28335); assay: (§3) Percent decrease in 5-hydroxytryptamine 2 receptor binding using ketanserin; format: protein assay; design: scale not given: the % may be the effect or the level left; how it was run: as §1
# [6] = target: Neuronal acetylcholine receptor (Rattus norvegicus) (UniProt P04757+P09483+P12389+P12390+P12392+P43144+Q9JLB5+P12391+P43143+P20420+Q05941); assay: % Decrease of Nicotinic acetylcholine receptor-bound radioactivity using cytisine as a radioligand.; format: protein-complex assay; design: scale not given: the % may be the effect or the level left; how it was run: as §1
# [7] = target: T2, 5-hydroxytryptamine receptor 1A (Homo sapiens) (UniProt P08908); assay: Percent decrease in 5-hydroxytryptamine 1A receptor binding using 8-OH-DPAT; design: concentration or dose not given beside the values; how it was run: as §1
# T2 sequence (whole entry): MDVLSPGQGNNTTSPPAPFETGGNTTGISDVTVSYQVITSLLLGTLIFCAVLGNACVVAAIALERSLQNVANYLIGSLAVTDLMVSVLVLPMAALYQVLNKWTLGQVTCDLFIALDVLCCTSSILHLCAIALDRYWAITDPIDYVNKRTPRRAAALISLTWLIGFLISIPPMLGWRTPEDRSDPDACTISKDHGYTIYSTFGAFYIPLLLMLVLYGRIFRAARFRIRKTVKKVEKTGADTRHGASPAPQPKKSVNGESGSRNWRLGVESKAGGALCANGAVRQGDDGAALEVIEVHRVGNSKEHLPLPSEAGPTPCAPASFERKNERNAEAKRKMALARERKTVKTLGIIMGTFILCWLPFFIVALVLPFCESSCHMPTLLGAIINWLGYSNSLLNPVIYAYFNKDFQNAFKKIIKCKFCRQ
# [8] = Percent decrease in Bradykinin receptor binding; design: concentration or dose not given beside the values; how it was run: as §1
# [9] = target: Glutamate [NMDA] receptor (Homo sapiens) (UniProt Q05586+Q12879+Q13224+O15399+O60391+Q14957+Q8TCU5); assay: Percent decrease of N-methyl-D-aspartate glutamate receptor binding using MK-801; format: protein-complex assay; design: concentration or dose not given beside the values; how it was run: as §1
# D(2) dopamine receptor = D(2) dopamine receptor (Rattus norvegicus, UniProt P61169); assay: Binding affinity against Dopamine receptor D2 of rat striatal mambranes using [3H]spiperone; how it was run: as §2
# [10] = target: T3, Glutamate receptor ionotropic AMPA (Homo sapiens) (UniProt P48058+P42263+P42262+P42261); assay: Percent decrease in Quisqualate receptor binding using AMPA; format: protein-complex assay; design: scale not given: the % may be the effect or the level left; how it was run: as §1
# [11] = % Decrease of Phorbol Diester Receptor -bound radioactivity using PDBU as a radioligand.; design: scale not given: the % may be the effect or the level left; how it was run: as §1
# [12] = % Decrease of adenosine carrier-receptor -bound radioactivity using NBTI as a radioligand.; design: concentration or dose not given beside the values; how it was run: as §1
# [13] = target: Angiotensin II receptor (Homo sapiens) (UniProt P30556+P50052); assay: Percent decrease of Angiotensin II receptor binding; format: protein assay; design: concentration or dose not given beside the values; how it was run: as §1
# [14] = target: T4, Adenosine receptor A1 (Homo sapiens) (UniProt P30542); assay: Percent decrease in Adenosine A1 receptor binding using CPDPX; design: scale not given: the % may be the effect or the level left
# T4 sequence (whole entry): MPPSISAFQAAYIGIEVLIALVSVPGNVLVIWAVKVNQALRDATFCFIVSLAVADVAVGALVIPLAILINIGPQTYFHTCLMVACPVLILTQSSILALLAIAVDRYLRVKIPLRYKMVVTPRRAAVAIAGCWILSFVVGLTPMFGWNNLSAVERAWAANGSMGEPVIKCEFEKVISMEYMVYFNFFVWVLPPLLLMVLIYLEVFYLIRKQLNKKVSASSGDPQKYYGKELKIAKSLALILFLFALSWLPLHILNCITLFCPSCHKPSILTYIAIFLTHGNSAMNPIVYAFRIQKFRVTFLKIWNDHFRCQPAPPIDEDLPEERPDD
# [15] = Percent decrease of Endothelin receptor binding using [125I]sarafotoxin; design: concentration or dose not given beside the values
# [16] = target: D(1A) dopamine receptor (Rattus norvegicus) (UniProt P18901); assay: Percent decrease in Dopamine receptor D1 binding using SCH-23390; design: scale not given: the % may be the effect or the level left
# [17] = target: Sodium-dependent serotonin transporter (Homo sapiens) (UniProt P31645); assay: % Decrease of 5-HT carrier-receptor -bound radioactivity using paroxetine as a radioligand.; design: concentration or dose not given beside the values; how it was run: as §1
# [18] = Percent decrease in Dopamine receptor D2 binding using spiperone; design: scale not given: the % may be the effect or the level left
# [19] = target: Serotonin 2 (5-HT2) receptor (Rattus norvegicus) (UniProt P30994+P08909+P14842); assay: as §3; format: protein assay; design: scale not given: the % may be the effect or the level left; how it was run: as §1
# [20] = target: T3, Glutamate receptor ionotropic AMPA (Homo sapiens); assay: Percent decrease of Quisqualate receptor binding using AMPA; format: protein-complex assay; design: scale not given: the % may be the effect or the level left; how it was run: as §1
# [21] = target: T4, Adenosine receptor A1 (Homo sapiens); assay: Percent decrease in adenosine-A1-receptor binding using CPDPX; design: scale not given: the % may be the effect or the level left; how it was run: as §1
# [22] = target: D(2) dopamine receptor (Rattus norvegicus) (UniProt P61169); assay: Percent decrease in Dopamine receptor D2 binding using spiperone; design: scale not given: the % may be the effect or the level left; how it was run: as §1
# [23] = target: Adrenergic receptor alpha-1 (Homo sapiens) (UniProt P35348+P25100+P35368); assay: Percent decrease in Alpha-1 adrenergic receptor binding using prazosin; format: protein assay; how it was run: as §1
# Chain of Sodium-dependent serotonin transporter (Homo sapiens) (P31645 whole entry, looked up): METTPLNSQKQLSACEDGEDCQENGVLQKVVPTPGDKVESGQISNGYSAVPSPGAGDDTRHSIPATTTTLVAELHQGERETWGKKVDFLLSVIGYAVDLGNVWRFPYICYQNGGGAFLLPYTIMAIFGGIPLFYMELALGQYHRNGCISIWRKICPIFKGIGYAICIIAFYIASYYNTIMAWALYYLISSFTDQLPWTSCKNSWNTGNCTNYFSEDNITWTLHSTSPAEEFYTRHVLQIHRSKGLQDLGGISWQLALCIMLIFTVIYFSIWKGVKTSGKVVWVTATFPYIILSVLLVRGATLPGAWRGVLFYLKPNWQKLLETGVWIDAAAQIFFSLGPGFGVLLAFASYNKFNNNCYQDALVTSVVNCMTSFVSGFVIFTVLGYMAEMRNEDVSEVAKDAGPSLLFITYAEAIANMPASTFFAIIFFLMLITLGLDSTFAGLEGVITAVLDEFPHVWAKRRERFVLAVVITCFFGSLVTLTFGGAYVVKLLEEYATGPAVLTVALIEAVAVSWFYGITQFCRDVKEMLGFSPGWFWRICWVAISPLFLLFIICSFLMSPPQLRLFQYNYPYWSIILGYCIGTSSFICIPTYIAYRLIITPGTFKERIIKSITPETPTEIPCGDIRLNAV
# Chain of Sulfonylurea receptors; K-ATP channels (Homo sapiens) (O60706 whole entry, looked up): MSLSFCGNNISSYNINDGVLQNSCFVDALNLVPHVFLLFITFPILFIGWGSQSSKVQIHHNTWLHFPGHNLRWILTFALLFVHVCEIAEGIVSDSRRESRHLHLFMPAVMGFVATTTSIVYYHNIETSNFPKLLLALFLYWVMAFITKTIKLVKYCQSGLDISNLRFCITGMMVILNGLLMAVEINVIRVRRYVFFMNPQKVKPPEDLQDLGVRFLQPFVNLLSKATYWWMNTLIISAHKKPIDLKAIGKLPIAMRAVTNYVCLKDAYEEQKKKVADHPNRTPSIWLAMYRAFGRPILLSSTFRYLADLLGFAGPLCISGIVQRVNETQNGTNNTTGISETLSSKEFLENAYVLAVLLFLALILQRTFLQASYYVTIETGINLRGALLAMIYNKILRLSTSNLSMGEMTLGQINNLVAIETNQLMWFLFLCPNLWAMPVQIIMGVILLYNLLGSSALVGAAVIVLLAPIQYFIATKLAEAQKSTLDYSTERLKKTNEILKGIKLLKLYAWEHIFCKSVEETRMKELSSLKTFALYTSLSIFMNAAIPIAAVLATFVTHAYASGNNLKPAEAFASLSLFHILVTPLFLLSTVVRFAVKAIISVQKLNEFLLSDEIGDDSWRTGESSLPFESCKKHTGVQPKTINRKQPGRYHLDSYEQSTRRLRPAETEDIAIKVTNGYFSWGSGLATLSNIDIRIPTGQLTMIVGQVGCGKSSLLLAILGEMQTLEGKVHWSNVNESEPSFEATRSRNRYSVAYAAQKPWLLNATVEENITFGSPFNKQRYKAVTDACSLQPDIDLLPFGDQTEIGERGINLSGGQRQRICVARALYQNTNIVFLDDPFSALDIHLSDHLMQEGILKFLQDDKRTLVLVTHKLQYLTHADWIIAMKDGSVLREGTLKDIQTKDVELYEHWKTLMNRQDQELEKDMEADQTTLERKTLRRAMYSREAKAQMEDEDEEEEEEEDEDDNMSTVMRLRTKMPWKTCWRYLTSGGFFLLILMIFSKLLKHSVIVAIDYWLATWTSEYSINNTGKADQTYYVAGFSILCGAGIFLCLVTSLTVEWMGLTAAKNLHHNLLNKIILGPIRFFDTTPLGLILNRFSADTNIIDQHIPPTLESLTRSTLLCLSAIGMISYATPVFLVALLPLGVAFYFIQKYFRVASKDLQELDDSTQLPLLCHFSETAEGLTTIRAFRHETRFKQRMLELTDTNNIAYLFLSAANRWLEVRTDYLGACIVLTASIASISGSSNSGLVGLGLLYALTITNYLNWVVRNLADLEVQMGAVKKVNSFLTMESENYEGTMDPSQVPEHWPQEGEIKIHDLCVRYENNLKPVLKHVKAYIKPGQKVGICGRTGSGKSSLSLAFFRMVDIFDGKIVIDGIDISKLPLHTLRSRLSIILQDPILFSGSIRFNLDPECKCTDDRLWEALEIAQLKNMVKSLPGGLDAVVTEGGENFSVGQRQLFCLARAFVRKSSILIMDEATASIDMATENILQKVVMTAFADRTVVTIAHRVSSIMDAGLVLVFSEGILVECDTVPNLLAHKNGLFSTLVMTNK
# Chain of Sulfonylurea receptors; K-ATP channels (Homo sapiens) (Q09428 whole entry, looked up): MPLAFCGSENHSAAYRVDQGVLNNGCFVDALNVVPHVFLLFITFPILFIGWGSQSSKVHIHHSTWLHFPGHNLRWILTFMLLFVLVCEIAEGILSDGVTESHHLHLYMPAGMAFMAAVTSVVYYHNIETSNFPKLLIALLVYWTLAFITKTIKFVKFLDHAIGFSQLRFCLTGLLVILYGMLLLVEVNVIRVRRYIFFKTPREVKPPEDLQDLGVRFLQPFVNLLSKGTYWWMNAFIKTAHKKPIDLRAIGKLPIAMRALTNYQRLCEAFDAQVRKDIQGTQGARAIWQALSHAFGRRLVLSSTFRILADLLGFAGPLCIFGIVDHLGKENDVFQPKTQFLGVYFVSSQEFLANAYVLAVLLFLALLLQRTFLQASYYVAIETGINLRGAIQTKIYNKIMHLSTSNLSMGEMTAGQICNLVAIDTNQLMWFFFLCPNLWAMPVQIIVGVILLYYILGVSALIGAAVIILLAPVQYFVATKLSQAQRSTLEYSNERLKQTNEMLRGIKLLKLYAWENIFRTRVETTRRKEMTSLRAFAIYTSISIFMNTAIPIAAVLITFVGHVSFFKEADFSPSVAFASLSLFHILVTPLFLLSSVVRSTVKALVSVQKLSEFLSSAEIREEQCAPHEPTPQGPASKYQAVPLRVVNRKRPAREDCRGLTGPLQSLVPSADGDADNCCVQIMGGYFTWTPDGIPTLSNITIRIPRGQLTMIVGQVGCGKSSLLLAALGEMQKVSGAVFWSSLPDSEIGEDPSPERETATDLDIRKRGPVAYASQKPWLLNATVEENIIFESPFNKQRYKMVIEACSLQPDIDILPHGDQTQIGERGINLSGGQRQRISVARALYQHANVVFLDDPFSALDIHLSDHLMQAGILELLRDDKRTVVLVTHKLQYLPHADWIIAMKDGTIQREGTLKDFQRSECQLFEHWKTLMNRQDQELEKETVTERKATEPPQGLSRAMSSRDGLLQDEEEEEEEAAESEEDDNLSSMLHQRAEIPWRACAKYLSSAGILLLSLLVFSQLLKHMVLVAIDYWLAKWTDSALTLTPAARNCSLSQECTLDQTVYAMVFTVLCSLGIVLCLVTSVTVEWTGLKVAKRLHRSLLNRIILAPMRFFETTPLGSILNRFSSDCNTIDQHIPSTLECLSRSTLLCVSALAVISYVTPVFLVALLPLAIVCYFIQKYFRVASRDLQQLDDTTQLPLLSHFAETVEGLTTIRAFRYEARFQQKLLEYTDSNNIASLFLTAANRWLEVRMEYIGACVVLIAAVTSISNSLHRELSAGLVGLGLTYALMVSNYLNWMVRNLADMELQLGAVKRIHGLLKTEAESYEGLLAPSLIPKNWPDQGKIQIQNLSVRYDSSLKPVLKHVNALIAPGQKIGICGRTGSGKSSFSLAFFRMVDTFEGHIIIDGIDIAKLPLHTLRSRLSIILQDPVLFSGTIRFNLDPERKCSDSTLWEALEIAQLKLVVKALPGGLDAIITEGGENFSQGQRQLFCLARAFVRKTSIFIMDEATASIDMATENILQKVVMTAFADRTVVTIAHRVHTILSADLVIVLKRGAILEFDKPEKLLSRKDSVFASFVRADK
# Chain of Sulfonylurea receptors; K-ATP channels (Homo sapiens) (Q14654 whole entry, looked up): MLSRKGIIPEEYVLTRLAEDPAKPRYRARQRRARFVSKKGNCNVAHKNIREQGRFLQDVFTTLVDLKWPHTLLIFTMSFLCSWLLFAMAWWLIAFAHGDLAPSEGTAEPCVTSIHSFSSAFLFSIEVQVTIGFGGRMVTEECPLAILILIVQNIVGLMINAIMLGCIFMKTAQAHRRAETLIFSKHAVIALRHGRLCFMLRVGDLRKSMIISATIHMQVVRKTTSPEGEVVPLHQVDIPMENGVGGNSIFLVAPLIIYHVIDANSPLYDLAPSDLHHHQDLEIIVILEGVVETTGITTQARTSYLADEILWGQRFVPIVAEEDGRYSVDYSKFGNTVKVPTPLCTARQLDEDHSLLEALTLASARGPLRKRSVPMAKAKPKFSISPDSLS
# Chain of Sulfonylurea receptors; K-ATP channels (Homo sapiens) (Q15842 whole entry, looked up): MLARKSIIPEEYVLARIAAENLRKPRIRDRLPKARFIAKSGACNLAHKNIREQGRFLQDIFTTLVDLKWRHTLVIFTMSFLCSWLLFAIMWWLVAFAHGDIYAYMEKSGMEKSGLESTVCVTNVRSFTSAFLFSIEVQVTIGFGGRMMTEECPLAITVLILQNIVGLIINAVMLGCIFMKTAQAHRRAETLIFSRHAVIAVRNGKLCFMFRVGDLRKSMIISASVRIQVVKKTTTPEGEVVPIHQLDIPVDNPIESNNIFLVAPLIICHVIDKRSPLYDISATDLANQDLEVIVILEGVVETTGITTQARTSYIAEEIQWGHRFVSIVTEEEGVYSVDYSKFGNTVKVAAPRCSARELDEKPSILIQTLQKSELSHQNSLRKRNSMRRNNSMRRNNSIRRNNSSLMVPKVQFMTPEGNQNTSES
# Chain of D(2) dopamine receptor (P61169 whole entry): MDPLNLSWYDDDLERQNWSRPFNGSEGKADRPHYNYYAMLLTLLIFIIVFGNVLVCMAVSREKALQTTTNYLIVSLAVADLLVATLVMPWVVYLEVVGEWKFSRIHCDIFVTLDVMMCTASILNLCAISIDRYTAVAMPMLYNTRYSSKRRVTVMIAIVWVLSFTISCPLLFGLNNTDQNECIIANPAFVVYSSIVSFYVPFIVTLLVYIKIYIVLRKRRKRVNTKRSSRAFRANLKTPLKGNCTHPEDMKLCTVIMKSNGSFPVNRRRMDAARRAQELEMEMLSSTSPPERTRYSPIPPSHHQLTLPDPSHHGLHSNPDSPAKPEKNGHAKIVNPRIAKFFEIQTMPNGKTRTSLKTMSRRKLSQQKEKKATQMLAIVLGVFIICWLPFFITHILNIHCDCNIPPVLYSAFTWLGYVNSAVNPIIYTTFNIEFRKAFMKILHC
# Chain of D(2) dopamine receptor (Rattus norvegicus) (P61169 whole entry): as above
Compound,Activity [1] [%],Activity [2] [%],Ki [3] [nM],Activity [4] [%],Ki (D(1A) dopamine receptor) [nM],Activity [5] [%],Activity [6] [%],Activity [7] [%],Activity [8] [%],Activity [9] [%],Ki (D(2) dopamine receptor) [nM],Activity [10] [%],Activity [11] [%],Activity [12] [%],Activity [13] [%],Activity [14] [%],Activity [15] [%],Activity [16] [%],Activity [17] [%],Activity [18] [%],also measured
CN1CCc2c([nH]c3ccccc23)Cc2[nH]c3ccccc3c2CC1,0,-4,180,-14,9.6,-80,-7,-25,-21,-56,79,0,-5,-11,9,-6,0,-95,-13,-95,
C[N+]12CCc3c([nH]c4ccccc34)C1c1[nH]c3ccccc3c1CC2 (configuration not stated),6,-4,,-15,,,3,-3,-4,-20,,,-17,7,-3,,0,,-33,,Activity [19]: -32%; Activity [20]: 11%; Activity [21]: 11%; Activity [22]: -22%; Decrease [23]: -64%
COc1cc2c(cc1OC)Cc1[nH]c3ccccc3c1CCN(C)CC2,1,-23,960,-22,91,-67,-10,-22,-19,-44,730,-8,-1,-9,9,3,1,-82,-2,-77,

# Reference: ChEMBL document CHEMBL1133101, “7-Methyl-6,7,8,9,14,15-hexahydro-5H-benz[d]indolo[2,3-g]azecine: a new heterocyclic system and a new lead compound for dopamine receptor antagonists” (J Med Chem, 2000)
